Measured values: ChEMBL document CHEMBL1629690, “Development of hexadecyloxypropyl tenofovir (CMX157) for treatment of infection caused by wild-type and nucleoside/nucleotide-resistant HIV” (Antimicrob Agents Chemother, 2010)

Tested on: Human immunodeficiency virus 1
Assay: Antiviral activity against HIV1 isolate 162 harboring reverse transcriptase A62V/V75I/F77L/Y115F/F116Y/Q151M/M184V mutant gene by phenosense assay
Format: functional, organism-based
Conditions: Human immunodeficiency virus 1, isolate 162
Method in brief: (§1)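 Recombinant-virus PhenoSense HIV assay run on a panel of 30 NRTI-resistant HIV-1 mutants and two wild-type viruses. Each virus is tested across increasing drug concentrations to give an inhibition curve and EC50. Fold change is the test recombinant EC50 divided by the EC50 of the drug-sensitive wild-type reference virus.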

SMILES	EC50 [µM]
Nc1nc(NC2CC2)c2ncn([C@H]3C=C[C@@H](CO)C3)c2n1 [ABACAVIR]	> 52
Nc1ccn([C@@H]2CS[C@H](CO)O2)c(=O)n1 [LAMIVUDINE]	> 300

Tested on: Human immunodeficiency virus 1
Assay: Antiviral activity against HIV1 isolate 071 harboring reverse transcriptase 65R/S68N/184V mutant gene by phenosense assay
Format: functional, organism-based
Conditions: Human immunodeficiency virus 1, isolate 071
Method in brief: as §1

SMILES	EC50 [µM]
Nc1nc(NC2CC2)c2ncn([C@H]3C=C[C@@H](CO)C3)c2n1 [ABACAVIR]	12
Nc1ccn([C@@H]2CS[C@H](CO)O2)c(=O)n1 [LAMIVUDINE]	> 300

Tested on: Human immunodeficiency virus 1
Assay: Antiviral activity against HIV1 isolate 157 harboring reverse transcriptase L74V/M184V mutant gene by phenosense assay
Format: functional, organism-based
Conditions: Human immunodeficiency virus 1, isolate 157
Method in brief: as §1

SMILES	EC50 [µM]
Nc1nc(NC2CC2)c2ncn([C@H]3C=C[C@@H](CO)C3)c2n1 [ABACAVIR]	9.2
Nc1ccn([C@@H]2CS[C@H](CO)O2)c(=O)n1 [LAMIVUDINE]	> 300

Tested on: Human immunodeficiency virus 1
Assay: Antiviral activity against HIV1 isolate 060 harboring reverse transcriptase M41L/D67N/K70R/L210W/T215Y/K219E mutant gene by phenosense assay
Format: functional, organism-based
Conditions: Human immunodeficiency virus 1, isolate 060
Method in brief: as §1

SMILES	EC50 [µM]
Nc1nc(NC2CC2)c2ncn([C@H]3C=C[C@@H](CO)C3)c2n1 [ABACAVIR]	11
Nc1ccn([C@@H]2CS[C@H](CO)O2)c(=O)n1 [LAMIVUDINE]	22

Tested on: Human immunodeficiency virus 1
Assay: Antiviral activity against HIV1 isolate 200 harboring reverse transcriptase M41L/L210W/T215Y mutant gene by phenosense assay relative to wild type
Format: functional
Conditions: not given
Method in brief: as §1

SMILES	fold change (FC)
Nc1nc(NC2CC2)c2ncn([C@H]3C=C[C@@H](CO)C3)c2n1 [ABACAVIR]	2.8
Nc1ccn([C@@H]2CS[C@H](CO)O2)c(=O)n1 [LAMIVUDINE]	2.7

Tested on: Human immunodeficiency virus 1
Assay: Antiviral activity against HIV1 isolate 217 harboring reverse transcriptase D67N/K70E/M184V mutant gene by phenosense assay relative to wild type
Format: functional
Conditions: not given
Method in brief: (§2)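 PhenoSense HIV recombinant virus assay: patient-derived HIV-1 with major NRTI resistance mutations tested against increasing drug concentrations to give inhibition curves. EC50 is the concentration giving 50% inhibition. Fold change is the test recombinant EC50 divided by the EC50 of a drug-sensitive wild-type reference virus. Panel of 30 NRTI-resistant isolates plus two wild-type viruses.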

SMILES	fold change (FC)
Nc1nc(NC2CC2)c2ncn([C@H]3C=C[C@@H](CO)C3)c2n1 [ABACAVIR]	2.9
Nc1ccn([C@@H]2CS[C@H](CO)O2)c(=O)n1 [LAMIVUDINE]	>80

Tested on: Human immunodeficiency virus 1
Assay: Antiviral activity against HIV1 isolate 160 harboring reverse transcriptase S68G/V75(I/T)/F77L/Y115F/F116Y /Q151M mutant gene by phenosense assay
Format: functional, organism-based
Conditions: Human immunodeficiency virus 1, isolate 160
Method in brief: as §1

SMILES	EC50 [µM]
Nc1nc(NC2CC2)c2ncn([C@H]3C=C[C@@H](CO)C3)c2n1 [ABACAVIR]	34
Nc1ccn([C@@H]2CS[C@H](CO)O2)c(=O)n1 [LAMIVUDINE]	90

Tested on: Human immunodeficiency virus 1
Assay: Antiviral activity against HIV1 isolate 071 harboring reverse transcriptase 65R/S68N/184V mutant gene by phenosense assay relative to wild type
Format: functional
Conditions: not given
Method in brief: as §1

SMILES	fold change (FC)
Nc1nc(NC2CC2)c2ncn([C@H]3C=C[C@@H](CO)C3)c2n1 [ABACAVIR]	6.6
Nc1ccn([C@@H]2CS[C@H](CO)O2)c(=O)n1 [LAMIVUDINE]	>80

Tested on: Human immunodeficiency virus 1
Assay: Antiviral activity against HIV1 isolate 157 harboring reverse transcriptase L74V/M184V mutant gene by phenosense assay relative to wild type
Format: functional
Conditions: not given
Method in brief: as §1

SMILES	fold change (FC)
Nc1nc(NC2CC2)c2ncn([C@H]3C=C[C@@H](CO)C3)c2n1 [ABACAVIR]	5.2
Nc1ccn([C@@H]2CS[C@H](CO)O2)c(=O)n1 [LAMIVUDINE]	>80

Tested on: Human immunodeficiency virus 1
Assay: Antiviral activity against HIV1 isolate 153 harboring reverse transcriptase L74V mutant gene by phenosense assay
Format: functional, organism-based
Conditions: Human immunodeficiency virus 1, isolate 153
Method in brief: as §1

SMILES	EC50 [µM]
Nc1nc(NC2CC2)c2ncn([C@H]3C=C[C@@H](CO)C3)c2n1 [ABACAVIR]	3.4
Nc1ccn([C@@H]2CS[C@H](CO)O2)c(=O)n1 [LAMIVUDINE]	7

Tested on: Human immunodeficiency virus 1
Assay: Antiviral activity against HIV1 isolate 070 harboring reverse transcriptase 65R/S68G mutant gene by phenosense assay relative to wild type
Format: functional
Conditions: not given
Method in brief: as §1

SMILES	fold change (FC)
Nc1nc(NC2CC2)c2ncn([C@H]3C=C[C@@H](CO)C3)c2n1 [ABACAVIR]	3.2
Nc1ccn([C@@H]2CS[C@H](CO)O2)c(=O)n1 [LAMIVUDINE]	19

Tested on: Human immunodeficiency virus 1
Assay: Antiviral activity against HIV1 isolate 060 harboring reverse transcriptase M41L/D67N/K70R/L210W/T215Y/K219E mutant gene by phenosense assay relative to wild type
Format: functional
Conditions: not given
Method in brief: as §1

SMILES	fold change (FC)
Nc1nc(NC2CC2)c2ncn([C@H]3C=C[C@@H](CO)C3)c2n1 [ABACAVIR]	4.7
Nc1ccn([C@@H]2CS[C@H](CO)O2)c(=O)n1 [LAMIVUDINE]	5.1

Tested on: Human immunodeficiency virus 1
Assay: Antiviral activity against HIV1 isolate 061 harboring reverse transcriptase M41L/D67N/K70R/M184V/L210W/T215Y/K219E mutant gene by phenosense assay
Format: functional, organism-based
Conditions: Human immunodeficiency virus 1, isolate 061
Method in brief: as §1

SMILES	EC50 [µM]
Nc1nc(NC2CC2)c2ncn([C@H]3C=C[C@@H](CO)C3)c2n1 [ABACAVIR]	22
Nc1ccn([C@@H]2CS[C@H](CO)O2)c(=O)n1 [LAMIVUDINE]	> 300

Tested on: Human immunodeficiency virus 1
Assay: Antiviral activity against HIV1 isolate 211 harboring reverse transcriptase D67N/K70R/T215F/K219E/M184V mutant gene by phenosense assay relative to wild type
Format: functional
Conditions: not given
Method in brief: as §2

SMILES	fold change (FC)
Nc1nc(NC2CC2)c2ncn([C@H]3C=C[C@@H](CO)C3)c2n1 [ABACAVIR]	4.4
Nc1ccn([C@@H]2CS[C@H](CO)O2)c(=O)n1 [LAMIVUDINE]	>80

Tested on: Human immunodeficiency virus 1
Assay: Antiviral activity against HIV1 isolate 212 harboring reverse transcriptase L210W/T215Y mutant gene by phenosense assay
Format: functional, organism-based
Conditions: Human immunodeficiency virus 1, isolate 212
Method in brief: as §2

SMILES	EC50 [µM]
Nc1nc(NC2CC2)c2ncn([C@H]3C=C[C@@H](CO)C3)c2n1 [ABACAVIR]	3.6
Nc1ccn([C@@H]2CS[C@H](CO)O2)c(=O)n1 [LAMIVUDINE]	7.3

Tested on: Human immunodeficiency virus 1
Assay: Antiviral activity against HIV1 isolate 070 harboring reverse transcriptase 65R/S68G mutant gene by phenosense assay
Format: functional, organism-based
Conditions: Human immunodeficiency virus 1, isolate 070
Method in brief: as §1

SMILES	EC50 [µM]
Nc1nc(NC2CC2)c2ncn([C@H]3C=C[C@@H](CO)C3)c2n1 [ABACAVIR]	5.7
Nc1ccn([C@@H]2CS[C@H](CO)O2)c(=O)n1 [LAMIVUDINE]	71

Tested on: Human immunodeficiency virus 1
Assay: Antiviral activity against HIV1 isolate 188 harboring reverse transcriptase T215Y/M184V mutant gene by phenosense assay
Format: functional, organism-based
Conditions: Human immunodeficiency virus 1, isolate 188
Method in brief: as §1

SMILES	EC50 [µM]
Nc1nc(NC2CC2)c2ncn([C@H]3C=C[C@@H](CO)C3)c2n1 [ABACAVIR]	7.6
Nc1ccn([C@@H]2CS[C@H](CO)O2)c(=O)n1 [LAMIVUDINE]	> 300

Tested on: Human immunodeficiency virus 1
Assay: Antiviral activity against HIV1 isolate 067 harboring reverse transcriptase A62V/D67G/T69SVG/V75I/T215I mutant gene by phenosense assay
Format: functional, organism-based
Conditions: Human immunodeficiency virus 1, isolate 067
Method in brief: as §1

SMILES	EC50 [µM]
Nc1nc(NC2CC2)c2ncn([C@H]3C=C[C@@H](CO)C3)c2n1 [ABACAVIR]	33
Nc1ccn([C@@H]2CS[C@H](CO)O2)c(=O)n1 [LAMIVUDINE]	46

Tested on: Human immunodeficiency virus 1
Assay: Antiviral activity against HIV1 isolate 192 harboring reverse transcriptase M41L/T215Y mutant gene by phenosense assay
Format: functional, organism-based
Conditions: Human immunodeficiency virus 1, isolate 192
Method in brief: as §1

SMILES	EC50 [µM]
Nc1nc(NC2CC2)c2ncn([C@H]3C=C[C@@H](CO)C3)c2n1 [ABACAVIR]	3.4
Nc1ccn([C@@H]2CS[C@H](CO)O2)c(=O)n1 [LAMIVUDINE]	7.6

Tested on: Human immunodeficiency virus 1
Assay: Antiviral activity against HIV1 isolate 215 harboring reverse transcriptase D67N/K70E mutant gene by phenosense assay
Format: functional, organism-based
Conditions: Human immunodeficiency virus 1, isolate 215
Method in brief: as §2

SMILES	EC50 [µM]
Nc1nc(NC2CC2)c2ncn([C@H]3C=C[C@@H](CO)C3)c2n1 [ABACAVIR]	2.4
Nc1ccn([C@@H]2CS[C@H](CO)O2)c(=O)n1 [LAMIVUDINE]	11

Tested on: Human immunodeficiency virus 1
Assay: Antiviral activity against HIV1 isolate 061 harboring reverse transcriptase M41L/D67N/K70R/M184V/L210W/T215Y/K219E mutant gene by phenosense assay relative to wild type
Format: functional
Conditions: not given
Method in brief: as §1

SMILES	fold change (FC)
Nc1nc(NC2CC2)c2ncn([C@H]3C=C[C@@H](CO)C3)c2n1 [ABACAVIR]	9.1
Nc1ccn([C@@H]2CS[C@H](CO)O2)c(=O)n1 [LAMIVUDINE]	>71

Tested on: Human immunodeficiency virus 1
Assay: Antiviral activity against HIV1 isolate 192 harboring reverse transcriptase M41L/T215Y mutant gene by phenosense assay relative to wild type
Format: functional
Conditions: not given
Method in brief: as §1

SMILES	fold change (FC)
Nc1nc(NC2CC2)c2ncn([C@H]3C=C[C@@H](CO)C3)c2n1 [ABACAVIR]	1.9
Nc1ccn([C@@H]2CS[C@H](CO)O2)c(=O)n1 [LAMIVUDINE]	2

Tested on: Human immunodeficiency virus 1
Assay: Antiviral activity against HIV1 isolate 180 harboring reverse transcriptase K65R mutant gene obtained as site-directed mutant of NL4-3 by phenosense assay relative to wild type
Format: functional
Conditions: not given
Method in brief: as §1

SMILES	fold change (FC)
Nc1nc(NC2CC2)c2ncn([C@H]3C=C[C@@H](CO)C3)c2n1 [ABACAVIR]	2.6
Nc1ccn([C@@H]2CS[C@H](CO)O2)c(=O)n1 [LAMIVUDINE]	12

Tested on: Human immunodeficiency virus 1
Assay: Antiviral activity against HIV1 isolate 056 expressing wild type reverse transcriptase gene by phenosense assay
Format: functional, organism-based
Conditions: Human immunodeficiency virus 1, isolate 056
Method in brief: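 In the PhenoSense recombinant virus assay, virus was tested against increasing drug concentrations. EC50 came from the inhibition curve and was compared with a drug-sensitive reference virus.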

SMILES	EC50 [µM]
Nc1nc(NC2CC2)c2ncn([C@H]3C=C[C@@H](CO)C3)c2n1 [ABACAVIR]	1.5
Nc1ccn([C@@H]2CS[C@H](CO)O2)c(=O)n1 [LAMIVUDINE]	3.2

Tested on: Human immunodeficiency virus 1
Assay: Antiviral activity against HIV1 isolate 058 harboring reverse transcriptase M41L/D67N/K70R/L210W/T215F/K219Q mutant gene by phenosense assay
Format: functional, organism-based
Conditions: Human immunodeficiency virus 1, isolate 058
Method in brief: as §1

SMILES	EC50 [µM]
Nc1nc(NC2CC2)c2ncn([C@H]3C=C[C@@H](CO)C3)c2n1 [ABACAVIR]	7.9
Nc1ccn([C@@H]2CS[C@H](CO)O2)c(=O)n1 [LAMIVUDINE]	14

Tested on: Human immunodeficiency virus 1
Assay: Antiviral activity against HIV1 isolate 067 harboring reverse transcriptase A62V/D67G/T69SVG/V75I/T215I mutant gene by phenosense assay relative to wild type
Format: functional
Conditions: not given
Method in brief: as §1

SMILES	fold change (FC)
Nc1nc(NC2CC2)c2ncn([C@H]3C=C[C@@H](CO)C3)c2n1 [ABACAVIR]	18
Nc1ccn([C@@H]2CS[C@H](CO)O2)c(=O)n1 [LAMIVUDINE]	12

Tested on: Human immunodeficiency virus 1
Assay: Antiviral activity against HIV1 isolate 174 harboring reverse transcriptase M184V mutant gene obtained as site-directed mutant of NL4-3 by phenosense assay
Format: functional, organism-based
Conditions: Human immunodeficiency virus 1, isolate 174
Method in brief: as §1

SMILES	EC50 [µM]
Nc1nc(NC2CC2)c2ncn([C@H]3C=C[C@@H](CO)C3)c2n1 [ABACAVIR]	4.7
Nc1ccn([C@@H]2CS[C@H](CO)O2)c(=O)n1 [LAMIVUDINE]	> 300
